According to ChEMBL document CHEMBL1240492, “3D-QSAR studies of latrunculin-based actin polymerization inhibitors using CoMFA and CoMSIA approaches” (Eur J Med Chem, 2010):

These molecules were tested on MCF7 (assay: Antiproliferative activity against human MCF7 cells after 72 hrs by MTT assay). Details: MCF7, 72 h.
Type: functional, cell-based
How it was run: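 MCF7 breast cancer cells in exponential growth seeded at 8 × 10^3 cells/well and left 24 h to attach. Medium was then switched to serum-free RPMI containing compound at […]. Cells were cultured 72 h at 37 °C in 5% CO2, then given MTT for 4 h and solubilized. A570 was converted to cell number using a hemocytometer-based standard curve. IC50 was obtained by nonlinear regression of log concentration versus cells/well.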

Row | SMILES | IC50
1 | COc1ccc(CC(=O)N2C(=O)SC[C@H]2[C@@]2(OC)C[C@H]3C[C@@H](CC[C@H](C)/C=C\C=C\CC/C(C)=C\C(=O)O3)O2)cc1 | 15.4 µM
2 | C/C1=C/C(=O)O[C@@H]2C[C@@H](CC[C@H](C)/C=C\C=C\CC1)O[C@@](OCCc1ccccc1)([C@@H]1CSC(=O)N1)C2 | 10 µM
3 | C/C1=C/C(=O)O[C@@H]2C[C@@H](CC[C@H](C)/C=C\C=C\CC1)O[C@@](OC(=O)c1ccccc1)([C@@H]1CSC(=O)N1)C2 | 1.92 µM
4 | CO[C@]1([C@@H]2CSC(=O)N2C)C[C@H]2C[C@@H](CC[C@H](C)/C=C\C=C\CC/C(C)=C\C(=O)O2)O1 | 13.1 µM
5 | CCN1C(=O)SC[C@H]1[C@@]1(OC)C[C@H]2C[C@@H](CC[C@H](C)/C=C\C=C\CC/C(C)=C\C(=O)O2)O1 | 20.7 µM
6 | CO[C@]1([C@@H]2CSC(=O)N2C2CCCC2)C[C@H]2C[C@@H](CC[C@H](C)/C=C\C=C\CC/C(C)=C\C(=O)O2)O1 | 5.2 µM
7 | CO[C@]1([C@@H]2CSC(=O)N2CCCO)C[C@H]2C[C@@H](CC[C@H](C)/C=C\C=C\CC/C(C)=C\C(=O)O2)O1 | 19.2 µM
8 | CO[C@]1([C@@H]2CSC(=O)N2Cc2ccccc2)C[C@H]2C[C@@H](CC[C@H](C)/C=C\C=C\CC/C(C)=C\C(=O)O2)O1 | 1.28 µM
9 | CO[C@]1([C@@H]2CSC(=O)N2C(=O)c2ccccc2)C[C@H]2C[C@@H](CC[C@H](C)/C=C\C=C\CC/C(C)=C\C(=O)O2)O1 | 1.82 µM
10 | CCN1C(=O)SC[C@H]1[C@@]1(O)C[C@H]2C[C@@H](CC[C@H](C)/C=C\C=C\CC/C(C)=C\C(=O)O2)O1 | 1.05 µM
11 | C/C1=C/C(=O)O[C@@H]2C[C@@H](CC[C@H](C)/C=C\C=C\CC1)O[C@@](O)([C@@H]1CSC(=O)N1Cc1ccccc1)C2 | 1.59 µM
12 | C/C1=C/C(=O)O[C@@H]2C[C@@H](CC[C@H](C)/C=C\C=C\CC1)O[C@@](O)([C@@H]1CSC(=O)N1CO)C2 | 8.34 µM
13 | CO[C@]1([C@@H]2CSC(=O)N2)C[C@H]2C[C@@H](CC[C@H](C)/C=C\C=C\CC/C(C)=C\C(=O)O2)O1 | 10.2 µM
14 | C/C1=C/C(=O)O[C@@H]2C[C@@H](CC[C@H](C)/C=C\C=C\CC1)O[C@@](OC(=O)NCCCl)([C@@H]1CSC(=O)N1)C2 | 17.3 µM
15 | C/C1=C/C(=O)O[C@@H]2C[C@@H](CC[C@H](C)/C=C\C=C\CC1)O[C@@](OC(=O)NCCCCl)([C@@H]1CSC(=O)N1)C2 | 25.7 µM
16 | C/C1=C/C(=O)O[C@@H]2C[C@@H](CC[C@H](C)/C=C\C=C\CC1)O[C@@](OC(=O)NCCBr)([C@@H]1CSC(=O)N1)C2 | 19.4 µM
17 | C/C1=C/C(=O)O[C@@H]2C[C@@H](CC[C@H](C)/C=C\C=C\CC1)O[C@@](OC(=O)NCc1ccccc1)([C@@H]1CSC(=O)N1)C2 | 3.5 µM
18 | C/C1=C/C(=O)O[C@@H]2C[C@@H](CC[C@H](C)/C=C\C=C\CC1)O[C@@](OC(=O)Nc1ccccc1)([C@@H]1CSC(=O)N1)C2 | 7.69 µM
19 | CO[C@]1([C@@H]2CSC(=O)N2)C[C@H]2C[C@@H](CC[C@H](C)/C=C\CC/C(C)=C\C(=O)O2)O1 [15-METHOXYLATRUNCULIN B] | 19.3 µM
20 | CCCCO[C@]1([C@@H]2CSC(=O)N2)C[C@H]2C[C@@H](CC[C@H](C)/C=C\CC/C(C)=C\C(=O)O2)O1 [15-O-BUTYLLATRUNCULIN B] | 50.1 µM
21 | CCCCCCCCO[C@]1([C@@H]2CSC(=O)N2)C[C@H]2C[C@@H](CC[C@H](C)/C=C\CC/C(C)=C\C(=O)O2)O1 [15-O-OCTYLLATRUNCULIN B] | 50.1 µM
22 | C/C1=C/C(=O)O[C@@H]2C[C@@H](CC[C@H](C)/C=C\C=C\CC1)O[C@@](O)([C@@H]1CSC(=O)N1)C2 [LATRUNCULIN A] | 2.08 µM
23 | C/C1=C/C(=O)O[C@@H]2C[C@@H](CC[C@H](C)/C=C\CC1)O[C@@](O)([C@@H]1CSC(=O)N1)C2 [LATRUNCULIN B] | 1.91 µM
24 | CC(=O)N1C(=O)SC[C@H]1[C@@]1(O)C[C@H]2C[C@@H](CC[C@H](C)/C=C\CC/C(C)=C\C(=O)O2)O1 [N-ACETYLLATRUNCULIN B] | 4.3 µM
25 | C/C1=C/C(=O)O[C@@H]2C[C@@H](CC[C@H](C)/C=C\CC1)O[C@@](O)([C@@H]1CSC(=O)N1CO)C2 [N-HYDROXYMETHYLLATRUNCULIN B] | 2.35 µM
